Source: PubChem BioAssay (several laboratories)
IMP-1 inhibitor: blocks Pseudomonas aeruginosa IMP-1 metallo-beta-lactamase | inhibition, % at 5.6 µM | 290,000 compounds, 0.45% hits | AID 1556 | purified IMP-1, nitrocefin hydrolysis, epi-absorbance fluorescence;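 active means inhibition above the mean plus 3 SD of all compounds in the same screening run, cut at about 4.5% in these data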
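System: Purified IMP-1 | Read-out basis: Percent enzyme inhibition | Controls: IMP-1 with DMSO as 0%, enzyme-free DMSO as 100% | Replicates: One well per compound | Doses: 5.6 µM nominal single concentration | Detection: Epi-absorbance fluorescence, 480 nm excitation, 530 nm emission | Incubation: 25 °C, 15 min preincubation, 25 min reaction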
VIM-2 inh: blocks Pseudomonas aeruginosa VIM-2 metallo-beta-lactamase; purified VIM-2, nitrocefin hydrolysis, epi-absorbance fluorescence; inhibition, % at 5.6 µM; 290,000 compounds, 0.89% hits; AID 1527;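 active means inhibition above the mean of all tested compounds plus 3 SD, cutoff set per screening run, cut at about 7.5% in these data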;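 further: red hydrolysis product quenches plate fluorescence so inhibitors raise well fluorescence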
NS3 helicase inh: blocks Hepatitis C virus NS3 helicase unwinding; NS3 helicase DNA unwinding, Cy5 molecular beacon fluorescence; inhibition, % at 10.9 µM; 290,000 compounds, 0.56% hits;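 active means inhibition above the mean of all tested compounds plus 3 SD, set per campaign, cut at about 35% in these data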
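Assay system: hepatitis C virus NS3 helicase domain fragment enzyme. Also added: annealed dual-labelled DNA beacon duplex, ATP-started. Timing: 1 h reaction at 25 °C, ATP-initiated. Technique: Cy5 fluorescence at 0 and 60 min, beacon hairpin quenching. Evaluation: % inhibition of unwinding. Replication: one well per compound.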
DNA FID counter-1: counter-screen for HCV NS3 helicase inhibitors: DNA intercalator displacement | 290,000 compounds, 0.17% hits | inhibition, % at 7.9 µM | DNA fluorescent intercalator displacement, fluorescence;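 further: higher means more ethidium bromide displaced from hairpin DNA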
UBC9 SUMO inh: inhibitors of human SUMOylation (UBC9). HTRF SUMOylation assay, SAE1/SAE2 + UBC9, in vitro. 290,000 compounds, 0.36% hits. P63279. inhibition, % at 35 µM; in the data active means inhibition above about 50%, passing the limit was not always enough; inconclusive means no clear call, values can overlap the other calls
Target sequence (P63279 whole entry, looked up): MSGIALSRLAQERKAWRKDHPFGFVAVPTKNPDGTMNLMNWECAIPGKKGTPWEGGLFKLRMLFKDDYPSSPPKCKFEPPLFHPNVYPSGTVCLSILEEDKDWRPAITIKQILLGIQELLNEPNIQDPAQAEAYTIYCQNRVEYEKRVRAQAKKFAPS
NS3 helicase cf: confirmation of Hepatitis C virus NS3 helicase inhibitors. shares compounds with NS3 helicase inh. NS3 helicase DNA unwinding, Cy5 molecular beacon fluorescence. inhibition, % at 10.9 µM. 1,600 compounds, 31% hits;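 active means inhibition above the mean of all tested compounds plus 3 SD, cutoff set per campaign, cut at about 36% in these data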
DNA FID counter-2: intercalator displacement, NS3 helicase counter-screen | shares compounds with NS3 helicase inh | AID 1945 | 1,600 compounds, 4% hits | inhibition, % at 7.9 µM | DNA fluorescent intercalator displacement, fluorescence;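 further: higher means more displacement of ethidium bromide from the DNA hairpin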
DNA FID DR: DNA intercalator displacement in dose response. shares compounds with NS3 helicase inh. fluorescent intercalator displacement from DNA, fluorescence. IC50, µM. 120 tested, under 10 active; call rule not given here
Each line names hits and unclear results; the compound was inactive in the other large screens (follow-up assays come after a bar, where shown). Compounds with a hit are over-represented: about 2.1% of the library has one in this group of screens. Unless noted, no stated cut-off is given here; in the data, active means inhibition above about 37%; inactive means the rest.

COc1ccc(N2C(=O)/C(=C/c3ccc(C)o3)C(=O)NC2=S)cc1	none
CCN(CC)c1ccc(N=Cc2c(O)n(Cc3ccco3)c(=O)[nH]c2=O)cc1	NS3 helicase inh 37 | NS3 helicase cf inactive | DNA FID counter-2 inactive
O=C1NC(=S)NC(=O)C1=Cc1ccc(OCC(=O)N2CCCC2)cc1	none
CCC(C)N1C(=O)/C(=C\c2ccc(N3CCCCCC3)cc2)C(=O)NC1=S (stereo unspecified)	none
NC(=O)c1ccc(N=Cc2c(O)n(Cc3ccco3)c(=O)[nH]c2=O)cc1	none
Cc1ccccc1-n1c(C)cc(/C=C2/C(=O)NC(=O)N(Cc3ccco3)C2=O)c1C	NS3 helicase inh 40 | NS3 helicase cf inactive | DNA FID counter-2 inactive
CC1Oc2cc3c(-c4c(O)cc(O)c5c(O)c6c(cc45)OC(C)C(C)C6=O)c(O)cc(O)c3c(O)c2C(=O)C1C (stereo unspecified)	NS3 helicase inh 50, UBC9 SUMO inh inconclusive | NS3 helicase cf 96 | DNA FID counter-2 64
CC1=[N+]([O-])C2(N)CCc3nonc3C2(O)C1 (stereo unspecified)	none
CCOP(=S)(OCC)SCC(=O)NC(C(=O)O)C(C)C (stereo unspecified)	none
Cc1cc(C)c(-n2c(O)c(/C=N/N3CCCCC3c3cccnc3)c(=O)[nH]c2=O)c(C)c1 (stereo unspecified)	none
C=CCN1C(=O)NC(=O)/C(=C/c2c(CCN(C)C(=O)c3ccccc3)cc3c(c2OC)OCO3)C1=O	NS3 helicase inh 54 | NS3 helicase cf inactive | DNA FID counter-2 inactive
Cn1c(O)c(C=NC2CC(C)(C)NC(C)(C)C2)c(=O)n(C)c1=O	none
COc1ccc(CC(=O)Nc2ccc3c(C(F)(F)F)cc(=O)oc3c2)cc1OC	NS3 helicase inh 59 | NS3 helicase cf inactive | DNA FID counter-2 inactive
CCN1C(=O)/C(=C/c2ccc3c(c2)CCN3CCCCl)C(=O)NC1=S	none
O=C1NC(=O)N(Cc2ccccc2)C(=O)/C1=C\C=C\c1ccco1	NS3 helicase inh 42 | NS3 helicase cf inactive | DNA FID counter-2 inactive
Cc1ccc(/C=C2\C(=O)NC(=S)N(c3cccc(F)c3)C2=O)o1	NS3 helicase inh 37 | NS3 helicase cf 65 | DNA FID counter-2 inactive
CN(C)C(=O)Oc1ccc(Br)cc1C(=O)Nc1ccc(F)c(Cl)c1	none
CCN1C(=O)N(CC)C(=O)C2(Cc3ccccc3N3CCN(c4ccccc4)CC32)C1=O (stereo unspecified)	NS3 helicase inh 45 | NS3 helicase cf inactive | DNA FID counter-2 inactive
CCCCN1C(=O)/C(=C/c2ccc(N3CCCCCC3)cc2)C(=O)NC1=S	NS3 helicase inh 39 | NS3 helicase cf inactive | DNA FID counter-2 inactive
O=C(N/N=C/c1c(O)n(CCC2=CCCCC2)c(=S)[nH]c1=O)c1ccccc1	NS3 helicase inh 40 | NS3 helicase cf 99 | DNA FID counter-2 inactive | DNA FID DR inactive
CC(=NCc1ccco1)c1c(O)n(Cc2ccccc2)c(=O)[nH]c1=O	none
CCc1ccc(N2C(=O)NC(=O)/C(=C\c3cc(C)n(-c4cc(C(=O)O)cc(C(=O)O)c4)c3C)C2=O)cc1	NS3 helicase inh 40 | NS3 helicase cf inactive | DNA FID counter-2 inactive
Cc1ccc(-n2c(C)cc(/C=C3/C(=O)NC(=O)N(Cc4ccco4)C3=O)c2C)cc1	NS3 helicase inh 63 | NS3 helicase cf inactive | DNA FID counter-2 inactive
CC(C)(C)N1C(=O)NC(=O)/C(=C\c2ccc3c(c2)CCN3CCCCl)C1=O	NS3 helicase inh 97 | NS3 helicase cf inactive | DNA FID counter-2 inactive
Cc1c(OC(=O)N(C)C)ccc2c1O/C(=C\c1ccco1)C2=O	NS3 helicase inh 59 | NS3 helicase cf inactive | DNA FID counter-2 inactive
O=C(N/N=C/c1c(O)n(CCC2=CCCCC2)c(=O)[nH]c1=O)c1ccccc1	none
CCCN(CC#CCO)CCC	none
CC(ON1CC1(C(F)(F)F)C(F)(F)F)(C(N)=O)C(N)=O (stereo unspecified)	none
O=C(Nc1ccc(F)cc1)N1CC2CC(C1)c1cccc(=O)n1C2 (stereo unspecified)	none
CN1C(=O)/C(=C/C=C/c2ccco2)C(=O)NC1=S	none
Cc1nn(Cc2ccccc2)c(C)c1C(=O)OCC(=O)Nc1ccccc1SCC#N	none
Cc1cccc(N2C(=O)NC(=O)/C(=C\C=C\c3ccco3)C2=O)c1	none
COc1cccc(CCNCc2ccc(SC)cc2)c1	none
Cn1cccc1/C=C1\C(=O)NC(=O)N(Cc2ccco2)C1=O	none
Cc1ccc(N2C(=O)/C(=C/c3ccc(CN(CCC#N)S(C)(=O)=O)o3)C(=O)NC2=S)cc1C	NS3 helicase inh 44 | NS3 helicase cf 66 | DNA FID counter-2 inactive
CCOc1ccc(N2C(=O)/C(=C/c3ccc(C)o3)C(=O)NC2=S)cc1	NS3 helicase inh 49 | NS3 helicase cf 70 | DNA FID counter-2 inactive
O=C1NC(=O)N(c2ccccc2)C(=O)/C1=C/C=C/c1ccco1	NS3 helicase inh 45 | NS3 helicase cf inactive | DNA FID counter-2 inactive
Cc1ncc(CN2CCCC(C(=O)c3sccc3C)C2)s1 (stereo unspecified)	none
Cc1ccc(N2C(=O)NC(=O)/C(=C\C=C\c3ccco3)C2=O)cc1C	NS3 helicase inh 38 | NS3 helicase cf 62 | DNA FID counter-2 inactive | DNA FID DR inactive
CCN(CC)CCOC(=O)c1ccc(N=Cc2c(O)[nH]c(=O)[nH]c2=O)cc1	none
O=C1C2CCN(CC2)C12CC2c1ccc(C(F)(F)F)cc1 (stereo unspecified)	NS3 helicase inh 39 | NS3 helicase cf inactive | DNA FID counter-2 inactive
COc1ccc(OC)c(N2C(=O)/C(=C/c3ccco3)C(=O)NC2=S)c1	NS3 helicase inh 44, UBC9 SUMO inh 94 | NS3 helicase cf 104 | DNA FID counter-2 62
Cc1ccc(-n2c(C)cc(/C=C3/C(=O)NC(=O)N(C)C3=O)c2C)cc1	none
Cc1ccc(N2C(=O)NC(=O)/C(=C\C=C\c3ccco3)C2=O)cc1	NS3 helicase inh 42 | NS3 helicase cf 39 | DNA FID counter-2 inactive
O=C(O)CC1OCC=C2CN3CCC45C6=CC(=O)C(=O)C([N+](=O)[O-])=C6NC4C1C2CC35 (stereo unspecified)	UBC9 SUMO inh 100 | NS3 helicase cf inactive | DNA FID counter-2 inactive
